According to ChEMBL document CHEMBL4513216, “Probing the Open Global Health Chemical Diversity Library for Multistage-Active Starting Points for Next-Generation Antimalarials” (ACS Infect Dis, 2020):

Assay: Toxicity liver stage against HepG2, at 10uM
Assay type: cell-based
Design: test concentration 10 uM, cell line HepG2-A16-CD81EGFP
Conditions: human, HepG2-A16-CD81EGFP cells; read-out: INHIBITION
Summary of the method: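 Uninfected HepG2-A16-CD81EGFP cells, 3 × 10^3 per well, 1536-well, plated on prespotted compound at 10 μM final, parasite-free screening media added to match infected plates; puromycin 10 μM positive, DMSO 0.5% negative; run in parallel with 48 h PbLuc assay at 37 °C, 5% CO2; viability by CellTiter-Glo luminescence, normalized to controls.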

In order of falling cytotoxicity at 10 µM:
1. COc1cccc(N2CCN(Cc3cc(C)cc(F)c3)CC2=O)c1  25.9%
2. COc1c(C2CCCN2c2ncnc3sccc23)c(C)nn1C (configuration not stated)  21.5%
3. Cc1ccc(CNC(=O)C2CCNC(=O)C2)c(OCCC(C)C)c1 (configuration not stated)  20.4%
4. CCc1ccc(C2CCCN2C(=O)NCC(=O)NCC(C)C)o1 (configuration not stated)  17.7%
5. Cc1nc(C(C)C)ncc1C(=O)N1CCc2c(nc(N(C)C)[nH]c2=O)C1  14.3%
6. Cc1cccc(C)c1-n1nnnc1C1(NCc2ccco2)CCCC1  12.9%
7. O=C(CN(CC(O)c1ccc(F)cc1)C1CC1)NC(C1CC1)C1CC1 (configuration not stated)  11.8%
8. COc1ccccc1CC(=O)NC(CC(=O)O)c1ccc(C)cc1 (configuration not stated)  11.2%
9. COCCNC(=O)c1nnc2ccc(N3CCOCC3)cc2n1  10.8%
10. COCCN1C(=O)CCC12CCC(NCc1cccc(C)n1)CC2 (configuration not stated)  9.4%
11. CN(C)c1cc(CNC(=O)CC2CCCCC2)ccn1  9.24%
12. COCCCNC(=O)c1cc(C(C)C)nc(N2CCCCCC2)n1  9.15%
13. O=C(NCc1cccc(N2CC=CC2)c1)NCC(F)(F)F  8.89%
14. COc1cc(CNCc2ccnc(N3CCCC3)c2)cc(OC)c1  8.8%
15. CCn1c(C)nnc1SCCNC(=O)Cn1cnc2ccccc2c1=O  8.28%
16. CCCc1nnc(N2CC[C@@](O)(C3CCOCC3)[C@H](C)C2)s1  8.26%
17. Cc1nccc(C(=O)NC(CN2CCCC2=O)c2ccccc2)n1 (configuration not stated)  8.01%
18. Cn1c(C2CCCN2C(=O)CN2CSCC2=O)nc2ccccc21 (configuration not stated)  7.81%
19. CC(=O)NCCNc1nc(C2CCCC2)nc2c1cnn2C  7.39%
20. CN(C)C(=O)c1ccn(COc2ccccc2Cl)n1  6.91%
21. COCCNc1c(C#N)c2c(c3nncn13)CN(C)CC2  6.83%
22. Cc1cc(CNCC2(O)CCOCC2)ccc1F  6.71%
23. O=C([C@@H]1CCO[C@@H]2CCN(CC3CC3)C[C@H]21)N1CCCCO1  6.59%
24. CN(C(=O)Cc1coc(-c2ccccc2)n1)C1(C#N)CCC1  6.41%
25. CC(=O)N1CCN(C(=O)CN2CCCC2c2c(C)nn(C)c2C)CC1 (configuration not stated)  6.34%
26. c1cc(-c2noc([C@@H]3CCCN3C3CCC3)n2)cc(N2CCCC2)n1  5.94%
27. CCN1C[C@H]2CCN(Cc3ccncc3)C(=O)[C@@H]2C1  5.53%
28. CC(=O)N1CCO[C@@H]2CN(C(=O)c3ccccc3)CC[C@@H]2C1  5.29%
29. O=C(c1nn[nH]c1Nc1ccc(Cl)cc1)N1CCSCC1  4.67%
30. Cc1cnn(C2CN(Cc3nnc(Cc4ccccc4)o3)C2)c1  4.4%
31. CCCOc1c(CNC2CCSC2)cccc1OC (configuration not stated)  4.36%
32. COc1ccc(C2(CNC(C)c3nnc(C)o3)CCCCC2)cc1 (configuration not stated)  4.21%
33. O=C(NCC1CC1)[C@H]1C[C@@H]2[C@@H](C1)OCCN2Cc1cccnc1  4.09%
34. CCc1cc(NCc2cc(CC(C)C)on2)n2nccc2n1  3.59%
35. COc1ccc(-c2csc(-c3cccc(C(=O)O)c3)n2)cc1OC  3.31%
36. COc1ccccc1C(C#N)NC(=O)c1cccc2c1oc(=O)n2C (configuration not stated)  3.3%
37. Cc1cccc(C(C(=O)N(C)Cc2ccco2)N(C)C)c1 (configuration not stated)  3.15%
38. COCC[C@]1(O)CCN(C(=O)c2cnn(C)c2)C[C@H]1C  2.59%
39. Cn1cc(C2CCCN2C(=O)CCCc2nc3ccccc3[nH]2)cn1 (configuration not stated)  2.35%
40. CN(Cc1ccc(F)cc1)S(=O)(=O)N1CCOCC1  2.35%
41. COCC(=O)N1CCn2c(COc3cccnc3)cnc2C1C (configuration not stated)  2.14%
42. Cc1cc(C(=O)N2CCn3cnc(COCC4CC4)c3C2)no1  1.85%
43. Cn1ccnc1CN1CCC(c2nc3ccccc3n2C)CC1  1.42%
44. Cc1ccc(NC2CCN(C(=O)COc3cccnc3)CC2)nn1  1.3%
45. COc1ccc(C(=O)N2CCCC2c2ccco2)cc1OC (configuration not stated)  1.03%
46. Cc1ccc(CN2CCc3ncnc(-c4ccoc4)c3CC2)o1  0.968%
47. Cc1cccc2c1OCCC2NCc1c(C(C)C)nn(C)c1N(C)C (configuration not stated)  0.423%
48. Cc1nc(CNC(=O)Nc2cc(F)ccc2OC(F)F)no1  0.311%
49. N[C@@H]1c2ccccc2C2(CCN(c3ncccc3C(F)(F)F)CC2)[C@H]1O  0.106%
50. CCc1onc(C)c1C(=O)N1CCN(c2ncc3c(n2)CCOC3)CC1  0.0912%
51. CCN1CCN(C(=O)c2ccnc(N(C)C)c2)CC1  -0.0916%
52. Cc1cccc(-n2cc(C(=O)N3CCCC(n4cccn4)C3)nn2)c1 (configuration not stated)  -0.168%
53. COc1cccc(CCC2CCCN(C(=O)c3ccccn3)C2)c1 (configuration not stated)  -0.237%
54. NC(=O)C1CCN(c2ncc(-c3cnccn3)c([C@H]3CCCO3)n2)CC1  -0.24%
55. CCn1cnnc1CNC(=O)C1COc2ccc(Cl)cc2C1 (configuration not stated)  -0.845%
56. CCC(=O)Nc1cccc(OCC(=O)N[C@@H]2C[C@@H]3CC[C@H]2C3)c1  -1.03%
57. CSCCNC(=O)c1cc(Br)cn1C(C)C  -1.16%
58. CCc1nc(C2CCCN(C(=O)c3cc(C(C)C)[nH]n3)C2)no1 (configuration not stated)  -1.24%
59. Cc1nnn2c1COCC(CNC(=O)c1ccnnc1)C2 (configuration not stated)  -1.35%
60. CN(C)c1ncc2c(n1)N(C)CCN(CC1CC1)C2=O  -1.36%
61. CCNC(=O)NC1CN(CC(=O)NCc2ccccc2C)C[C@@H]1OC (some centres not stated)  -1.6%
62. O=S(=O)(NCC1(c2cccs2)CCOCC1)c1ccc2c(c1)OCCO2  -1.64%
63. Cc1nc2n(n1)CC(NCc1nc(-c3cccs3)no1)CC2 (configuration not stated)  -1.66%
64. Cc1ncsc1C(=O)NCc1cccs1  -1.89%
65. CC(C)c1nn(C)cc1CNCc1cccnc1N(C)C  -1.96%
66. CCOCC(O)CN1CCN(C(=O)c2ccccc2F)CC1 (configuration not stated)  -2.15%
67. CCCN1CCCC2(CCN(S(=O)(=O)c3cccnc3)C2)C1=O (configuration not stated)  -2.3%
68. CC(=O)N1CC2C[C@]2(NC(=O)c2ccco2)C1 (some centres not stated)  -2.36%
69. Cc1ccc(NC2CCCN(C3Cc4ccccc4C3)C2)nn1 (configuration not stated)  -2.38%
70. CCN(CC)CCNC(=O)c1cc(C(C)C)nc(N2CCCC2)n1  -2.44%
71. COc1cccc(CN(C)CCCn2cnc3c(N)ncnc32)c1  -2.63%
72. CCOCC(=O)N1CCc2c(CN(C)C)nn(C(C)C)c2C1  -2.63%
73. O=C(N[C@@H]1CCN(C(=O)C2CCOCC2)C[C@H]1O)c1ccccn1  -2.88%
74. COC(=O)Cc1cccc(NC(=O)Cc2ccon2)c1  -2.93%
75. CNc1cc(-c2cccc(CN)c2)c2cc[nH]c2n1  -3.23%
76. Cc1ccc(C(=O)NS(C)(=O)=O)cc1-n1cccc1  -3.47%
77. COc1cc(CCC(=O)NC2CCCN(C)C2)ccc1OCC(F)(F)F (configuration not stated)  -4.54%
78. CCN(Cc1ccoc1)C(=O)c1ccc(C)c(S(N)(=O)=O)c1  -4.63%
79. CCOc1ccc(NC(C)c2nnnn2-c2ccccc2)cc1CO (configuration not stated)  -5%
80. O=C(Nc1cccc(F)c1)N1CCC(CO)(Nc2ccccc2)CC1  -5.04%
81. N#Cc1ccnc(N2CCN(CC(O)c3c(F)cccc3F)CC2)c1 (configuration not stated)  -5.43%
82. CC(C)(CNc1ccc2ccc(F)cc2n1)NS(C)(=O)=O  -7.04%
83. O=C(c1ccc(C2CCCN2)s1)N1CCC2(CCCO2)CC1 (configuration not stated)  -7.13%
84. CC(C)N1CCOCC2(CN(Cc3ccco3)CCO2)C1 (configuration not stated)  -7.53%
85. CCOc1ccc(NC(C)=O)cc1S(=O)(=O)Nc1nccs1  -8.2%
86. Cc1ccc(-n2ncc(C(=O)NCC3CCS(=O)(=O)C3)c2C)cc1 (configuration not stated)  -9.01%
87. CC(C)(C)c1cn2nc(N3CCCC(Cn4cncn4)C3)sc2n1 (configuration not stated)  -9.32%
88. CCc1nnc2n1CCN(C(=O)c1cc3ccc(F)cc3nc1C)C2  -9.37%
89. Cc1nn(C)c(N(C)C)c1CNC(C)COc1ccc(F)cc1F (configuration not stated)  -9.78%
90. COCC(=O)Nc1cnc(N2CCN(c3ccccc3)CC2)nc1  -9.87%
91. Cc1ccn(-c2ccccc2NCc2ccccn2)n1  -9.99%
92. Cc1nc(CN2CCCN(C(=O)COCC3CC3)CC2)cs1  -11%
93. O=C(c1cccc(F)c1)N1CCCC1c1ncc2c(n1)CCNC2 (configuration not stated)  -12.2%
94. O=C(NC1(c2cccc(F)c2)CCOCC1)c1ccccn1  -12.3%
95. Cc1cc(N2CCC(n3cc(CN4CCSCC4)nn3)CC2)ccn1  -12.5%
96. CC(C)N(C)C(=O)C1=NOC2(CCN(C(=O)c3ccccn3)C2)C1 (configuration not stated)  -13.4%
97. CCc1nc(CNC(=O)c2ccc(C(C)N3CCCCC3)o2)cc(=O)[nH]1 (configuration not stated)  -13.6%
98. COc1cc(C2(C(=O)NCC(=O)NC3CC3)CC2)ccc1C  -17.4%
99. CCc1ccc(C(=O)N2CCN(c3nc(C)cc(OC)n3)CC2)o1  -18.7%
100. Cc1cc(C2CCCN(CCCS(N)(=O)=O)C2)n[nH]1 (configuration not stated)  -20.1%
101. Cc1cc2n(n1)[C@@H](C(F)(F)F)C[C@@H](C1CCCN(C(=O)C(C)C)C1)N2 (some centres not stated)  -22.1%
102. Cc1cc(C(=O)NCC(C)N2CCc3ccccc32)on1 (configuration not stated)  -22.8%
103. CS(=O)(=O)CCN1CCSCC1c1ccc(Cl)cc1 (configuration not stated)  -24.3%
104. CC(c1cc(F)ccc1F)N(C)CCS(=O)(=O)CCC(N)=O (configuration not stated)  -47%
105. Cn1cc(CN2CCCC3(CCN(C(=O)c4ccccn4)C3)C2)cn1 (configuration not stated)  -66.9%
106. CN1CCc2c(CNC(=O)c3nccn3C)cncc2C1  -95.7%
107. CS(=O)(=O)NCc1noc2c1CN(C(=O)C1CCC1)CC2  -105%
108. O=S(=O)(c1cccs1)N1Cc2nc(COCC3CC3)oc2C1  -109%
109. CCN(C)CC(=O)N1CCc2nc(NC)nc(C(=O)N3CCCC3)c2C1  -120%
110. CCc1ccc(CN2CCC3(CCCN(C(=O)c4cnccn4)C3)C2)o1 (configuration not stated)  -127%
111. O=C(N[C@@H]1CN(c2ncc(F)cn2)[C@@H]2COC[C@@H]21)c1cscn1  -139%
112. CCOc1ccc(NC(=O)N2CCOC(C(N)=O)C2)cc1Cl (configuration not stated)  -140%
